Columns and labels:
[1] = test system: spleen T lymphocyte markers; experiment: Immunohistochemistry of spleen from treated tumor-bearing mice; type: in vivo; details: IHC, 15 mg/kg, vs vehicle
Summary of the method: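 Spleens came from tumour-bearing mice treated with 15 mg/kg test compound or vehicle. Sections (4 µm) of 4% PFA-fixed, paraffin-embedded tissue were stained overnight at 4°C with anti-CD4, CD8 and FoxP3. HRP secondary was applied for 30 min, then DAB. Positive particles were counted per field (n = 5); mean ± SEM, unpaired t test.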

[2] = test system: tumor-infiltrating lymphocytes (TILs); experiment: Flow cytometry of tumor-infiltrating lymphocytes from B16F10-hPD-L1 tumors; type: in vivo, mice; details: 15 mg/kg
Summary of the method: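 Tumours from B16F10-hPD-L1 mice treated with 15 mg/kg test compound or vehicle were minced and digested for 45 min at 37°C in collagenase IV (200 U/mL) plus DNase I (40 U/mL). They were then treated with EDTA for 5 min at 37°C and strained at 70 µm. Cells were stained for CD3, CD4, CD8, perforin and granzyme B and analysed by flow cytometry; mean ± SEM, unpaired t test.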

[3] = test system: MC38 tumor; experiment: Antitumor efficacy in MC38 colon tumor-bearing mice; type: in vivo, C57BL/6 mice
Summary of the method: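 Mice were female C57BL/6, 5–6 wk old. MC38 cells (3 × 10⁶) were injected s.c. into the right abdomen; mice were randomised at 50–70 mm³. Test compound (10 or 15 mg/kg) was given i.p. every 2 d in saline with 8% ethanol and 8% glycerin. Atezolizumab (10 mg/kg) was given i.v. every 3 d. Calipers were read every 2 d; volume = 1/2 × L × W². Mice were sacrificed after 7 doses. Body weight was followed; growth inhibition was computed against vehicle and predose volumes.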

[4] = test system: B16F10-hPD-L1 tumor tissue; experiment: RNA-seq of B16F10-hPD-L1 tumor tissue; type: in vivo, mice; details: 15 mg/kg vs vehicle
[5] = test system: CD4+ T cells cultured alone; experiment: T cell response assay, prestimulated T cells cultured alone; type: cell-based, human; details: T-lymphocytes cultured alone, 48 h
Summary of the method: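 Prestimulated human CD4⁺ T cells (IL-2 100 IU/mL, CD3/CD28 beads 1:1, ~7 d expansion) were cultured alone (2 × 10⁴) with or without test compound for 48 h at 37°C, 5% CO₂. Supernatant IFN-γ and TNF-α were measured by ELISA.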

[6] = type: in vivo, mice
Summary of the method: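 Female C57BL/6 mice bearing subcutaneous B16F10-hPD-L1 tumours were randomised and dosed daily for 1 wk with vehicle, 15 mg/kg or 50 mg/kg test compound. On day 7 after the first dose, serum GOT, GPT, ALP and ALB were measured on an automatic dry-type biochemical analyser. Deaths and toxic effects were recorded during the study.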

[7] = test system: Jurkat cells; experiment: Cell toxicity on Jurkat cells during flow cytometric experiments; type: cell-based; details: concentration up to 50 μM
[8] = test system: B16F10-hPD-L1 tumor tissue; experiment: Immunohistochemistry of B16F10-hPD-L1 tumor tissue; type: in vivo, mice; details: IHC, 15 mg/kg, vs vehicle
Summary of the method: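 Tumours came from B16F10-hPD-L1-bearing C57BL/6 mice given 15 mg/kg test compound or vehicle. Sections (4 µm) of 4% PFA-fixed, paraffin-embedded tissue were incubated with anti-FoxP3, anti-CD4 and anti-CD8 overnight at 4°C. HRP secondary was applied for 30 min, followed by DAB. Positive particles were counted per field.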

[9] = test system: B16F10-hPD-L1 tumor; experiment: Antitumor efficacy in B16F10-hPD-L1 tumor-bearing C57BL/6 mice; type: in vivo
[10] = target: murine PD-L1 protein (Mus musculus, UniProt Q9EP73); experiment: SPR binding affinity to murine PD-L1
Summary of the method: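 SPR running buffer was 1.05× PBS (pH 7.4) with 5% DMSO, at 25°C and 30 µL/min. DMSO solvent correction used 8 standards (4.5–5.8%). Test compound (10 mM DMSO stock) was diluted to 100–3.125 µM plus a 0 µM blank. Each cycle had 90 s injection, 120 s dissociation and 30 s buffer carryover check. Kd came from a global steady-state fit.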

[11] = test system: splenic lymphocytes; type: in vivo, mice; details: 15 mg/kg, vs vehicle
Summary of the method: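 B16F10-hPD-L1 (5 × 10⁶ s.c.) mice received 15 mg/kg test compound i.p. every 2 d or vehicle. Spleens were taken at day 24, meshed through 70 µm, ACK-lysed, and 1 × 10⁶ cells were stained for CD3, CD4, CD8 and perforin. For intracellular cytokines, 2 × 10⁶ cells were stimulated with activation cocktail (1:500) plus brefeldin A (1:1000) for 3–4 h at 37°C, then stained for CD3, CD4, IFN-γ and TNF-α. Data are mean ± SEM; unpaired t test.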

[12] = test system: CD4+ T cells cocultured with NCI-H1975 cells; experiment: T cell response assay, CD4+ T cells cocultured with NCI-H1975 cells; type: cell-based, human; details: 48 h coculture, ELISA
Summary of the method: (§1)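 Human CD4⁺ T blasts were expanded ~7 d with IL-2 (100 IU/mL) and CD3/CD28 beads (1:1), then frozen. Target cells (NCI-H1975, HEK293T-hPD-L1 or PD-L1-negative HEK293T; 10,000/well) adhered for 24 h. T cells (2 × 10⁴; E:T 2:1) were added with or without test compound or atezolizumab in complete RPMI-1640 for 48 h at 37°C, 5% CO₂. Supernatant IFN-γ and TNF-α were measured by ELISA.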

[13] = test system: CD4+ T cells cocultured with hPD-L1 overexpressed HEK293T cells; experiment: T cell response assay, CD4+ T cells cocultured with HEK293T-hPD-L1 cells; type: cell-based, human; details: 48 h coculture
Summary of the method: as §1

[14] = test system: CD4+ T cells cocultured with PD-L1-negative HEK293T cells; type: cell-based, human; details: coculture with PD-L1-negative HEK293T cells, 48 h
Summary of the method: as §1

[15] = Stability assay in human blood plasma; type: in vitro ADME
Summary of the method: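 Test compound at 2 µM was incubated in human plasma at 37°C. Duplicate samples were taken at 0, 10, 30, 60 and 120 min. Reactions were stopped with 50% ACN/MeOH containing tolbutamide and labetalol (200 ng/mL each).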

[16] = test system: PD-L1; details: cited from earlier work
[17] = test system: post-treatment tumors; details: responders; cited from earlier work
[18] = flow cytometry and IHC, vs vehicle
[19] = 15 and 50 mg/kg daily, day 7, vs control

Chain of murine PD-L1 protein (Q9EP73 19-290): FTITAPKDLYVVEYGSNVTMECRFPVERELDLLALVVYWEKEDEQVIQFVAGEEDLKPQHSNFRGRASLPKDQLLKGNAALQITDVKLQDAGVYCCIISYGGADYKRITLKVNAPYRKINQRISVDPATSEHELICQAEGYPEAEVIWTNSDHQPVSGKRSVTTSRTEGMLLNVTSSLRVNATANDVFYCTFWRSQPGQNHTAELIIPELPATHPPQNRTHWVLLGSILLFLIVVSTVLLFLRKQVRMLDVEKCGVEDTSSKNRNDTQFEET

## NC(=O)c1ccccc1NC(=O)c1ccc(-c2ccccc2)cc1 [APBC, N-[2-(aminocarbonyl)phenyl][1,1′-biphenyl]-4-carboxamide]
[1]
  density of CD4+ T lymphocytes in the spleen: considerably higher density
  density of CD8+ T lymphocytes in the spleen: considerably higher density
  expression of FoxP3 in the spleen: no significant changes
[2]; TILs, vs controls
  GzmB expression in CD3+ T cells of tumors: markedly elevated
  perforin expression in CD3+ T cells of tumors: markedly elevated
[2]; [18]
  CD4+ T-cell population in tumors: significantly increased
  CD8+ T-cell population in tumors: significantly increased
[3]; 10 mg/kg, after 7 times of treatment
  growth of colon tumors: inhibited significantly
[3]; during the treatment period
  effect on body weight: no significant effect
[4]; CIBERSORTx, P< 0.05
  infiltration of CD8+ T cells in the tumor: significant higher infiltration
[4]; GSEA
  immune pathways (antigen processing and presentation, T-cell receptor signaling, TNF signaling, Th1 and Th2 cell differentiation): markedly upregulated
  pathways related to Glycolysis or MAPK signaling pathway: markedly downregulated
[5]
  IFN-γ and TNF-α production: did not significantly affect
[6]; 1-wk, daily up to 50 mg/kg
  drug-related deaths: no drug-related deaths
  drug-related toxic effects: no drug-related toxic effects observed
  tolerability: well tolerated
[6]; [19]
  serum level of ALB: no significant changes
  serum level of ALP: no significant changes
[6]; daily, up to 50 mg/kg, day 7
  serum level of GOT: tendency to considerable decrease
  serum level of GPT: tendency to considerable decrease
[6]; up to 50 mg/kg
  toxicity in murine models: no observable toxicity
[7]
  cell toxicity: not observed
[8]
  FoxP3 expression levels within tumors: did not significantly change
[9]; 10 mg/kg intraperitoneal every 2 d, 8 treatments
  tumor growth inhibition: 62.1%
[9]; 15 mg/kg intraperitoneal every 2 d
  treated animals almost tumor free: 4 of 10
[9]; 15 mg/kg intraperitoneal every 2 d, 8 treatments
  tumor growth inhibition: 82.2%
[9]; day 24 after tumor inoculation, vs vehicle group with splenomegaly
  spleen (splenomegaly / spleen weight): normal spleens
[10]
  Kd: > 100 µM
[11]; P < 0.001
  percentage of CD3+ CD4+ T lymphocytes in the spleen: significantly increased
  percentage of CD3+ CD8+ T lymphocytes in the spleen: significantly increased
  percentage of CD3+ T lymphocytes in the spleen: significantly increased
[11]; spleen
  percentage of IFN-γ producing CD4+ T cells: extremely significant increase
  percentage of TNF-α producing CD4+ T cells: extremely significant increase
[11]; spleen, P< 0.01
  perforin production from CD3+ cells: significantly increased
[12]
  IFN-γ level: dose dependent increase
  TNF-α level: dose dependent increase
[13]; 10 µM
  TNF-α level increase: 41.8%
[13]; 50 μM
  TNF-α production increase: 86.6%
[14]
  IFN-γ and TNF-α production: did not significantly affect
[15]
  blood plasma stability: relatively good

## C[C@@H](O)[C@H](NC(=O)N[C@@H](CC(N)=O)c1nc([C@@H](N)CO)no1)C(=O)O [CA-170]
[16]
  direct binding to PD-L1: no direct binding

## Atezolizumab: anti-PD-L1 antibody, positive control [reference compound]
[9]; 10 mg/kg tail vein injection every 3 d
  tumor growth inhibition: 66.1%
[17]
  cytokines production such as IFN-γ and TNF-α: increased

From publication PMC7851350 (Neoplasia (New York, N.Y.), 2021)
